What is called inhibition is the change of the read-out against control, counted positive when it falls.

The target in the experiment is T1, 3-oxo-5-alpha-steroid 4-dehydrogenase 1 (Rattus norvegicus) (UniProt P24008).
T1 sequence (whole entry): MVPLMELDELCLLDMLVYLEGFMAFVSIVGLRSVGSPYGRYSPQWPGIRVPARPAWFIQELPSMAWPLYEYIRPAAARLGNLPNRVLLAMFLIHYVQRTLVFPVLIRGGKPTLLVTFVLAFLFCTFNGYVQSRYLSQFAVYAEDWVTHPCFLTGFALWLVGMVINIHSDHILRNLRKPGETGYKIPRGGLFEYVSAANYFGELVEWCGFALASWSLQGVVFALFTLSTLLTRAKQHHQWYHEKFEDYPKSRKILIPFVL
Kind of experiment: In vitro inhibitory activity against rat prostatic 5-alpha-reductase (150 ng/tube). The essentials: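 Rat prostatic enzyme preparation incubated with radioactive T and excess NADPH in 0.21 mL medium; 150 ng steroid per incubation (approx. 2 μM). Read-out is percent prevention of [³H]T conversion to [³H]DHT vs. control incubation without inhibitor. Duplicate assays, progesterone (150 ng) or a reference azasteroid (25 ng) as positive controls; most values single, separate determinations, approximate.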
The molecule `COC(=O)[C@H]1CCC2C3CCC4N(C)C(=O)CCC4(C)C3CCC21C` (some centres not stated) registered an inhibition of 96%. To `CC(=O)O[C@H]1CCC2C3CC[C@H]4CC(=O)NCC4(C)C3CCC21C` (some centres not stated) belongs 35%.

Take `CC(CO)[C@H]1CC[C@H]2[C@@H]3CCC4N(C)C(=O)CC[C@]4(C)[C@H]3CC[C@]12C` (some centres not stated): the inhibition is 100%.

`CCN(CC)C(=O)C[C@H]1CC[C@H]2[C@@H]3CCC4N(C)C(=O)CC[C@]4(C)[C@H]3CC[C@]12C` (some centres not stated) yielded an inhibition of 97%. The same measure for `CN1C(=O)CCC2(C)C1=CCC1C2CCC2(C)C1CC[C@@H]2O` (some centres not stated): 36%; for `CC12COC(=O)C=C1CCC1C2CCC2(C)C1CC[C@]2(C)O` (some centres not stated): 8%; for `CC(=O)O[C@H]1CCC2C3CC[C@H]4CN(C(C)=O)CCC4(C)C3CCC21C` (some centres not stated): 33%.

`CC(=O)[C@H]1CCC2C3CCC4NC(=O)CCC4(C)C3CCC21C` (some centres not stated): the inhibition turned out to be 100%. On to `CC(O)[C@H]1CC[C@H]2[C@@H]3CCC4N(C)C(=O)CC[C@]4(C)[C@H]3CC[C@]12C` (some centres not stated), for which the inhibition is 100%.

As for `CCN(CC)C(=O)[C@H]1CCC2C3CCC4N(NC)C(=O)CCC4(C)C3CCC21C` (some centres not stated), the inhibition came to 24%. The molecule `CCN(CC)C(=O)[C@H]1CCC2C3CCC4N(C)C(=O)C(=O)CC4(C)C3CCC21C` (some centres not stated) had an inhibition of 78%. To `CN1C(=O)CC[C@@]2(C)C1CC[C@H]1[C@@H]3CC[C@H](O)[C@@]3(C)CC[C@@H]12` (some centres not stated) belongs 72%. Take `C[C@]12CCC(=O)NC1CC[C@@H]1[C@@H]2CC[C@@]2(C)[C@H]1CC[C@@]21CCCO1` (some centres not stated): the inhibition worked out at 68%.

`CC(=O)O[C@H]1CCC2C3CC[C@H]4CNC(=O)CC4(C)C3CCC21C` (some centres not stated): the inhibition was found to be 0%. In turn, `CCN(CC)C(=O)[C@H]1CC[C@H]2[C@@H]3CC[C@H]4N(C)C(=O)CC[C@]4(C)[C@H]3CC[C@]12C` had an inhibition of 99%. In turn, `COC(=O)[C@H]1CCC2C3CC[C@H]4CC(=O)OCC4(C)C3CCC21C` (some centres not stated) registered an inhibition of 0%. To `CCOC(=O)C[C@H]1CC[C@H]2[C@@H]3CC[C@H]4N(C)C(=O)CC[C@]4(C)[C@H]3CC[C@]12C` belongs 88%; to `CCN(CC)C(=O)[C@H]1CCC2C3CC[C@H]4N(C)C(=O)[C@@H](C)CC4(C)C3CCC21C` (some centres not stated), 99%. In turn, `CCN(CC)C(=O)[C@H]1CCC2C3CCC4N(C)C(=N)CCC4(C)C3CCC21C` (some centres not stated) registered an inhibition of 22%. In turn, `CN1C(=O)CCC2(C)C3CCC4(C)/C(=C/C(=O)O)CCC4C3CCC12` (configuration not stated) had an inhibition of 92%.

On to `CCN(CC)C(=O)[C@H]1CCC2C3CCC4N(C)C(=S)CCC4(C)C3CCC21C` (some centres not stated), for which the inhibition is 50%. For `CN1C(=O)CC[C@@]2(C)C1CC[C@H]1[C@@H]3CC[C@H](C(=O)O)[C@@]3(C)CC[C@@H]12` (some centres not stated), the inhibition turned out to be 90%.

As to `CCN(CC)C(=O)CCC(C)[C@H]1CC[C@H]2[C@@H]3CCC4N(C)C(=O)CC[C@]4(C)[C@H]3CC[C@]12C` (some centres not stated), the inhibition is 100%. Turning to `CC(C(=O)O)[C@H]1CC[C@H]2[C@@H]3CCC4N(C)C(=O)CC[C@]4(C)[C@H]3CC[C@]12C` (some centres not stated), the inhibition stood at 96%. The molecule `COC(=O)CCC(C)[C@H]1CC[C@H]2[C@@H]3CCC4N(C)C(=O)CC[C@]4(C)[C@H]3CC[C@]12C` (some centres not stated) registered an inhibition of 84%.

Molecule `CCN(CC)C(=O)[C@H]1CCC2C3CC[C@H]4N(C)C(=O)[C@H](O)CC4(C)C3CCC21C` (some centres not stated) returned an inhibition of 46%.

The molecule `CCCCCCCCCC[C@H]1CCC2C3CCC4N(C)C(=O)CCC4(C)C3CCC21C` (some centres not stated) yielded an inhibition of 7%. Turning to `CN1C(=O)CCC2(C)C3CCC4(C)C(CC[C@@H]4C(N)=O)C3CCC12` (some centres not stated), the inhibition is 91%. On to `CC(=O)N[C@@H]1CC[C@H]2[C@@H]3CCC4N(C)C(=O)CC[C@]4(C)[C@H]3CC[C@]12C` (some centres not stated), for which the inhibition stood at 87%. The same measure for `CC(=O)[C@H]1CC[C@H]2[C@@H]3CC[C@H]4CS(=O)(=O)C[C@]4(C)[C@H]3CC[C@]12C` (stereo in doubt; 44): 13%; for `CCN(CC)C(=O)[C@H]1CCC2C3CCC4N(C)/C(=N/O)CCC4(C)C3CCC21C` (some centres not stated): 77%; for `CC(=O)[C@H]1CCC2C3CCC4N(C)C(=O)CCC4(C)C3CCC21C` (some centres not stated): 100%. As to `CC(=O)N[C@H]1CCC2C3CCC4N(C)C(=O)CCC4(C)C3CCC21C` (some centres not stated), the inhibition is 76%.

`CCN(CC)C(=O)[C@H]1CCC2C3CCC4N(CCO)C(=O)CCC4(C)C3CCC21C` (some centres not stated) yielded an inhibition of 0%. `CCN(CC)C(=O)[C@H]1CCC2C3CCC4N(C)/C(=N\C)CCC4(C)C3CCC21C` (some centres not stated) came in with an inhibition of 49%.

For `CC(CCC(=O)O)[C@H]1CC[C@H]2[C@@H]3CCC4N(C)C(=O)CC[C@]4(C)[C@H]3CC[C@]12C` (some centres not stated), the inhibition was 88%. `CCN(CC)C(=O)[C@H]1CCC2C3CCC4N(C)CCCC4(C)C3CCC21C` (some centres not stated): the inhibition is 44%. In the case of `CCN(CC)C(=O)[C@H]1CCC2C3CCC4N(C)C(=O)CC4(C)C3CCC21C` (some centres not stated), the inhibition was 7%. The molecule `CCN1C(=O)CC[C@@]2(C)C1CC[C@@H]1[C@@H]2CC[C@@]2(C)[C@H]1CC[C@@]21CCCO1` (some centres not stated) came in with an inhibition of 27%. To `CC12CCNC(=O)C1CCC1C2CCC2(C)C1CC[C@@H]2O` (some centres not stated) belongs 0%; to `CCN(CC)C(=O)[C@H]1CCC2C3CCC4N(c5ccccc5)C(=O)CCC4(C)C3CCC21C` (some centres not stated), 5%; to `CCN(CC)C(=O)[C@H]1CCC2C3CCC4N(C)C(=O)C5OC5C4(C)C3CCC21C` (some centres not stated), 19%.

Turning to `CN1C(=O)CC[C@@]2(C)C1CC[C@@H]1[C@@H]2CC[C@@]2(C)[C@H]1CC[C@@]21CCCO1` (some centres not stated), the inhibition came to 81%. As to `CC(O)[C@@]1(O)CC[C@H]2[C@@H]3CCC4N(C)C(=O)CC[C@]4(C)[C@H]3CC[C@@]21C` (some centres not stated), the inhibition amounted to 100%. For the molecule `CCN(CC)C(=O)[C@H]1CC[C@H]2[C@@H]3CC[C@@H]4NC(=O)CC[C@]4(C)[C@H]3CC[C@]12C`, the inhibition came to 95%. To `CC12CCC(=O)NC1CCC1C2CCC2(C)C1CC[C@@H]2O` (some centres not stated) belongs 57%; to `CCN(CC)C(=O)/C=C1\CC[C@H]2[C@@H]3CCC4N(C)C(=O)CC[C@]4(C)[C@H]3CC[C@]12C` (some centres not stated), 100%; to `CCN(CC)C(=O)[C@H]1CC[C@H]2[C@@H]3CC[C@H]4NC(=O)C=C[C@]4(C)[C@H]3CC[C@]12C`, 74%. `CC(=O)[C@H]1CC[C@H]2[C@@H]3CC[C@H]4CS(=O)(=O)C[C@]4(C)[C@H]3CC[C@]12C` (stereo in doubt; 42) displayed an inhibition of 13%.

With `CCN(CC)C(=O)[C@H]1CC[C@H]2[C@@H]3CC[C@H]4N(C)C(=O)C=C[C@]4(C)[C@H]3CC[C@]12C`, the inhibition is 63%. The same measure for `CC(=O)O[C@H]1CCC2C3CC[C@H]4CNC(=O)CCC4(C)C3CCC21C` (some centres not stated): 0%. Molecule `CC(=O)O[C@H]1CCC2C3CC[C@H]4CC(=O)NCCC4(C)C3CCC21C` (some centres not stated) showed an inhibition of 0%. `CN1C(=O)CCC2(C)C3CCC4(C)C(CC[C@@H]4CN)C3CCC12` (some centres not stated) returned an inhibition of 80%.

Molecule `CCN(CC)C(=O)C(C)[C@H]1CC[C@H]2[C@@H]3CCC4N(C)C(=O)CC[C@]4(C)[C@H]3CC[C@]12C` (some centres not stated) came in with an inhibition of 83%. The molecule `CCNC(=O)[C@H]1CCC2C3CCC4N(C)C(=O)CCC4(C)C3CCC21C` (some centres not stated) came in with an inhibition of 83%.

For the molecule `CN1C(=O)CCC2C3CCC4(C)C(CC[C@@H]4O)C3CCC21` (some centres not stated), the inhibition came out at 81%.

Molecule `CC(=O)[C@H]1CC[C@H]2[C@@H]3CC[C@H]4CS(=O)(=O)C[C@]4(C)[C@H]3CC[C@]12C` (stereo in doubt; 43) gave an inhibition of 13%. As to `CC(=O)O[C@H]1CCC2C3CC[C@H]4NC(=O)CCCC4(C)C3CCC21C` (some centres not stated), the inhibition came out at 94%. In turn, `CCCCCCCCNC(=O)[C@H]1CCC2C3CCC4N(C)C(=O)CCC4(C)C3CCC21C` (some centres not stated) showed an inhibition of 100%. For `CC(C)N(C(=O)[C@H]1CC[C@H]2[C@@H]3CCC4N(C)C(=O)CC[C@]4(C)[C@H]3CC[C@]12C)C(C)C` (some centres not stated), the inhibition stood at 100%. `CCN(CC)C(=O)[C@H]1CCC2C3CCC4N(C)C(=O)/C(=C/O)CC4(C)C3CCC21C` (some centres not stated) showed an inhibition of 48%. The molecule `CCN(CC)C(=O)[C@H]1CC[C@H]2[C@@H]3CC[C@@H]4N(C)C(=O)CC[C@]4(C)[C@H]3CC[C@]12C` returned an inhibition of 7%.
